Molecular target: T1, Nuclear factor of activated T-cells, cytoplasmic 1 (Homo sapiens, UniProt O95644)
T1 sequence (O95644 whole entry): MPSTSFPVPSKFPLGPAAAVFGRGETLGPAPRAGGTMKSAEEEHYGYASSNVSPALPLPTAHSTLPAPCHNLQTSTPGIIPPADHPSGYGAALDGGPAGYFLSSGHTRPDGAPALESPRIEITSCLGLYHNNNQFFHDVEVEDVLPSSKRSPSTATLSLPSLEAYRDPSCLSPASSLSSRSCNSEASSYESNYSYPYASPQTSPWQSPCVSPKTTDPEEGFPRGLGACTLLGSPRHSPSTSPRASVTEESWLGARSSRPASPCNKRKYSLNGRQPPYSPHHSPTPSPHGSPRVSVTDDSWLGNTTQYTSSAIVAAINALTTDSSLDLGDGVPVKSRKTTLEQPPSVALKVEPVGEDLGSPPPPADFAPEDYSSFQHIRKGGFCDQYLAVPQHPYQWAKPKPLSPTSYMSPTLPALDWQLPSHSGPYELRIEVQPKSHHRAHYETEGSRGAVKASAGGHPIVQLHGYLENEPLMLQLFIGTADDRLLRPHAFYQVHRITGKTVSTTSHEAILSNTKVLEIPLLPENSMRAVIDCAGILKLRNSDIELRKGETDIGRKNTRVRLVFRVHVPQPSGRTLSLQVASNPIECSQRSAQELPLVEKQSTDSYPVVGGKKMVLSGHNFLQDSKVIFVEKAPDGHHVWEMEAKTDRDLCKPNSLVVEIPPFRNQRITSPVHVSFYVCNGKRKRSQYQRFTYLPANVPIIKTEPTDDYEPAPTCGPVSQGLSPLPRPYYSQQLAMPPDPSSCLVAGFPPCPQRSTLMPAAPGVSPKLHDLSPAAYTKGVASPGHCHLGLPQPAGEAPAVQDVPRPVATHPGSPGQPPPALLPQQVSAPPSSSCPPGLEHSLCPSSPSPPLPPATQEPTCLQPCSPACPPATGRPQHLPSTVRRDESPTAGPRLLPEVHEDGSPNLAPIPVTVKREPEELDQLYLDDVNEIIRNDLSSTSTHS
Experiment: Inhibition of NFATC activity in HEK293T cells preincubated for 2 hrs followed by ionomycin/phorbol 12-myristate 13-acetate stimulation and measured after 4 hrs by luciferase reporter assay
Outline: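 HEK 293T cells (7.5 × 10⁴/well) co-transfected by CaCl₂ method with 100 ng 3xNFAT-luc and 1 ng pRLnull as transfection control. At 24 h, compound added for 2 h, then stimulated with 1 µM ionomycin, PMA and CaCl₂ for 4 h (20 ng/ml PMA and 2 mM CaCl₂ per figure legend). Luciferase read from crude extracts, relative to stimulated no-compound control (100%). Single doses 50 and 5 μM; dose-response 0.1–50 μM. IC50 by nonlinear regression; 3 experiments in triplicate.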

Row | IC50 | SMILES
1 | 4.5 µM | Cc1ccc(C(=O)NCC(=O)Nc2cc(S(=O)(=O)Nc3ccc(Cl)cc3)ccc2Cl)s1
2 | 11.6 µM | CS(=O)(=O)NCc1cccc(NC(=O)c2ccc3[nH]ccc3c2)c1
3 | 18.7 µM | CS(=O)(=O)NCc1cccc(NC(=O)c2csc3ccccc23)c1
